Source: ChEMBL document CHEMBL2034932, “2-Anilino-4-(benzimidazol-2-yl)pyrimidines--a multikinase inhibitor scaffold with antiproliferative activity toward cancer cell lines” (Eur J Med Chem, 2012)

Tests used:
[1] = biological target: RAC-alpha serine/threonine-protein kinase (Homo sapiens, UniProt P31749); assay: Inhibition of recombinant AKT1 using GSK3 as substrate assessed as inhibition of [33P]Phosphate incorporation into substrate after 80 mins by scintillation counting
Outline: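 Recombinant AKT1 was assayed radiometrically with [33P]-ATP (about 5×10^5 cpm/well) and GSK3(14-27) substrate at 2000 ng/50 µL. Buffer was 60 mM HEPES-NaOH pH 7.5 with 3 mM MgCl2 and 3 mM MnCl2, and compound was added in 10% DMSO. After 80 min at 30 °C the reaction was stopped with 2% phosphoric acid, washed with 0.9% NaCl and 33P incorporation counted by scintillation.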

EKVX = assay: Antiproliferative activity against human EKVX cells after 48 hrs by SRB assay; format: functional
Outline: (§1)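 Run in the NCI screen of about 60 human tumour cell lines. Cells were exposed to compound for 48 h at five concentrations from 10^-8 to 10^-4 M, then fixed and stained for protein with sulforhodamine B. Absorbance was read at 515 nm. Percent growth was calculated from time-zero, untreated-control and treated readings, and replicate experiments were averaged.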

MDA-MB-435 = assay: Antiproliferative activity against human MDA-MB-435 cells after 48 hrs by SRB assay; format: functional; conditions: MDA-MB-435, 48 h; outline: as §1
TK-10 = assay: Antiproliferative activity against human TK10 cells after 48 hrs by SRB assay; format: functional; conditions: TK-10, 48 h; outline: as §1
[2] = biological target: Serine/threonine-protein kinase PLK1 (Homo sapiens, UniProt P53350); assay: Inhibition of recombinant PLK1 using RBERCHKtide as substrate assessed as inhibition of [33P]Phosphate incorporation into substrate after 80 mins by scintillation counting
Outline: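 PLK1 (recombinant) was phosphorylating RBER-CHKtide at 2000 ng/50 µL with [33P]-ATP (about 5×10^5 cpm/well). Buffer was 60 mM HEPES-NaOH pH 7.5 with 3 mM MgCl2 and 3 mM MnCl2. After 80 min at 30 °C, 2% phosphoric acid stopped the reaction and wells were washed with saline. Incorporated 33P was counted, with residual activity relative to enzyme-free and inhibitor-free controls.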

SW-620 = assay: Antiproliferative activity against human SW620 cells after 48 hrs by SRB assay; format: functional; conditions: SW-620, 48 h; outline: as §1
CAKI-1 = assay: Antiproliferative activity against human CAKI-1 cells after 48 hrs by SRB assay; format: functional; conditions: CAKI-1, 48 h; outline: as §1
Aurora kinase B = Aurora kinase B (Homo sapiens, UniProt Q96GD4); assay: Inhibition of recombinant Aurora B using tetra(LRRWSLG) as substrate assessed as inhibition of [33P]Phosphate incorporation into substrate after 80 mins by scintillation counting
SNB-19 = assay: Antiproliferative activity against human SNB19 cells after 48 hrs by SRB assay; format: functional; conditions: SNB-19, 48 h; outline: as §1
OVCAR-3 = assay: Antiproliferative activity against human OVCAR3 cells after 48 hrs by SRB assay; format: functional; conditions: OVCAR-3, 48 h; outline: as §1
MCF7 = assay: Antiproliferative activity against human MCF7 cells after 48 hrs by SRB assay; format: functional; conditions: MCF7, 48 h; outline: as §1
HT-29 = assay: Antiproliferative activity against human HT-29 cells after 48 hrs by SRB assay; format: functional; conditions: HT-29, 48 h; outline: as §1
UACC-257 = assay: Antiproliferative activity against human UACC257 cells after 48 hrs by SRB assay; format: functional; conditions: UACC-257, 48 h; outline: as §1
Focal adhesion kinase 1 = Focal adhesion kinase 1 (Homo sapiens, UniProt Q05397); assay: Inhibition of recombinant FAK using poly(Glu,Tyr)4 as substrate assessed as inhibition of [33P]Phosphate incorporation into substrate after 80 mins by scintillation counting
Focal adhesion kinase 1, sequence (Q05397 whole entry): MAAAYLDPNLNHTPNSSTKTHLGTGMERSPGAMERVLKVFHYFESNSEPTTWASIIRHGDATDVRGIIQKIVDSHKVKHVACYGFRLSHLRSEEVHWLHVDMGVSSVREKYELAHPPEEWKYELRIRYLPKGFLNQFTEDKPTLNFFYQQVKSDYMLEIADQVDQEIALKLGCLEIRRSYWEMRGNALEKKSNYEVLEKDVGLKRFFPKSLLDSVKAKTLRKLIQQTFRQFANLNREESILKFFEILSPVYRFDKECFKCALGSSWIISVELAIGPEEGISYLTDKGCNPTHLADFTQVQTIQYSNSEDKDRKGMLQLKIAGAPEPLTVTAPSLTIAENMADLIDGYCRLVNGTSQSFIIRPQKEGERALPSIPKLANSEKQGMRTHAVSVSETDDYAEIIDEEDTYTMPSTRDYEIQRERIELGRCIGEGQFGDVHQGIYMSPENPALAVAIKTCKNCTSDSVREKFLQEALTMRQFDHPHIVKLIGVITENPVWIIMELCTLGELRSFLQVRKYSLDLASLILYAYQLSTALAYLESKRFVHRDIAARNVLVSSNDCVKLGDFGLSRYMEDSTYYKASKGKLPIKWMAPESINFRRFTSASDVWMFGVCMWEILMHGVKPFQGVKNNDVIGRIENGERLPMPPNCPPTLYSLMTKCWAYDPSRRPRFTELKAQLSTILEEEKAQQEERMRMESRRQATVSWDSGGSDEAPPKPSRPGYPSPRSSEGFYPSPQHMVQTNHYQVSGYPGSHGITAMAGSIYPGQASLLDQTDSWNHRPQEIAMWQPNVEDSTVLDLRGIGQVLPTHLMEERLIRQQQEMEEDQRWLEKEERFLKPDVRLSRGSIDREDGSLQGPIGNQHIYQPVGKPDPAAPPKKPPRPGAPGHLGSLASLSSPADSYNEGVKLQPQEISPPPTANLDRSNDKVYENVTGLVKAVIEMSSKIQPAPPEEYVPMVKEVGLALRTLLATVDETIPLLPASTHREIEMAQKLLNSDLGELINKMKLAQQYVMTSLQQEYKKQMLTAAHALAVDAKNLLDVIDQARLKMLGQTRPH

RAC-alpha serine/threonine-protein kinase, sequence (P31749 whole entry): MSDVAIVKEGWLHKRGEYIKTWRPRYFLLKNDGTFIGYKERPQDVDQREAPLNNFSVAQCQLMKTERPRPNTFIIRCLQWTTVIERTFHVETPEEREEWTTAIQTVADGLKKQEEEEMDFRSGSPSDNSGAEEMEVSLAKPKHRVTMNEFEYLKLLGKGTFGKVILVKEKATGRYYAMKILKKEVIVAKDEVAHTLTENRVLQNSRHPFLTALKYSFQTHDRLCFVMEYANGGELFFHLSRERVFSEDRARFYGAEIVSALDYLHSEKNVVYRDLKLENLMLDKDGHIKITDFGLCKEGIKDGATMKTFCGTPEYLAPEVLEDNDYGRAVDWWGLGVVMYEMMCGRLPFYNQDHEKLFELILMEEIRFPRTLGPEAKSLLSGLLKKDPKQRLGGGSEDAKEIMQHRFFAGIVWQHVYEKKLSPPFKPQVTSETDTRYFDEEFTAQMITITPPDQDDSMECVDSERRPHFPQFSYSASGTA
Aurora kinase B, sequence (Q96GD4 whole entry): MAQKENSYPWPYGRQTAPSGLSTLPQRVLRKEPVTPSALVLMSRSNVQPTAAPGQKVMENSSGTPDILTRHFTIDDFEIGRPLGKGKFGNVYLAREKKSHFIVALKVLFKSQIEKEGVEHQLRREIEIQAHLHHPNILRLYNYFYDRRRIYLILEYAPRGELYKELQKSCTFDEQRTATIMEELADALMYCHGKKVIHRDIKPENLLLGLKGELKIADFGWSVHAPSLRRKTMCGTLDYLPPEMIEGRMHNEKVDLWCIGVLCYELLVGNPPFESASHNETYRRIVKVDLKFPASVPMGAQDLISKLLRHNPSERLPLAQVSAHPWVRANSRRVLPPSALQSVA
Serine/threonine-protein kinase PLK1, sequence (P53350 whole entry): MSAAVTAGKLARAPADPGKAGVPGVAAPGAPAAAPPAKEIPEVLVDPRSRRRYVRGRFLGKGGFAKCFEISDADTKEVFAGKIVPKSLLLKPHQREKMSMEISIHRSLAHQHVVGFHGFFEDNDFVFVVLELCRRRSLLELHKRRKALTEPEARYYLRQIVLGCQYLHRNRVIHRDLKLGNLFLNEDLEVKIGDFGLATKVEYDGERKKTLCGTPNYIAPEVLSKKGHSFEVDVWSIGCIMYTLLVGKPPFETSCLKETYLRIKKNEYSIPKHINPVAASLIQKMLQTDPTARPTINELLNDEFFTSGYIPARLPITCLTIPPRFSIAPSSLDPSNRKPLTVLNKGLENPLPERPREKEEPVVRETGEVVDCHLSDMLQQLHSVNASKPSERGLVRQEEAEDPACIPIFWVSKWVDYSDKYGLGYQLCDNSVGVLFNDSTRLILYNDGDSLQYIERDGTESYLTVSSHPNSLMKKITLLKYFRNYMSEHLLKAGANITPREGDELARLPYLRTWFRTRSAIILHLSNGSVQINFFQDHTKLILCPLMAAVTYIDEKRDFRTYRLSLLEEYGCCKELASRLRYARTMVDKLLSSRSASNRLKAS

Row | IC50 [1] [µM] | GI50 (MDA-MB-435) [µM] | IC50 [2] [µM] | GI50 (SW-620) [µM] | IC50 (Aurora kinase B) [µM] | GI50 (OVCAR-3) [µM] | GI50 (MCF7) [µM] | GI50 (HT-29) [µM] | IC50 (Focal adhesion kinase 1) [µM] | SMILES | GI50 (EKVX) [µM] | GI50 (TK-10) [µM] | GI50 (CAKI-1) [µM] | GI50 (SNB-19) [µM] | GI50 (UACC-257) [µM]
1 | > 100 | 0.19 | 1.2 | 0.62 | 6 | 0.93 | 0.47 | 27 | – | COc1ccc(Nc2nccc(-c3nc4ccccc4n3C)n2)cc1O | 17 | 26 | 0.86 | 10 | 5.5
2 | > 100 | 0.2 | – | 0.44 | 3 | 0.55 | 0.79 | 3.4 | 0.64 | COc1ccc(Nc2ncc3c(n2)-c2ccccc2NC(=O)C3)cc1O | 4.1 | 4.1 | 0.15 | 21 | 19
3 | – | 2 | – | 1.3 | – | 3.2 | 2 | 1.6 | – | CCN(CC)CCNC(=O)c1c(C)[nH]c(/C=C2\C(=O)Nc3ccc(F)cc32)c1C [SUNITINIB] | 7.9 | 6.3 | 0.63 | 10 | 4
